Measured values reported in ChEMBL document CHEMBL1135415, “Rational design and evaluation of new lead compound structures for selective betaARK1 inhibitors” (J Med Chem, 2002).
The source made the active and inactive calls. The rule behind the calls is not given here.

Experiments:
[1] = target: T1, Beta-adrenergic receptor kinase 1 (Homo sapiens) (UniProt P25098); experiment: Inhibition of Beta-adrenergic receptor kinase 1 at 1 mM (Inactive)
T1 sequence (whole entry): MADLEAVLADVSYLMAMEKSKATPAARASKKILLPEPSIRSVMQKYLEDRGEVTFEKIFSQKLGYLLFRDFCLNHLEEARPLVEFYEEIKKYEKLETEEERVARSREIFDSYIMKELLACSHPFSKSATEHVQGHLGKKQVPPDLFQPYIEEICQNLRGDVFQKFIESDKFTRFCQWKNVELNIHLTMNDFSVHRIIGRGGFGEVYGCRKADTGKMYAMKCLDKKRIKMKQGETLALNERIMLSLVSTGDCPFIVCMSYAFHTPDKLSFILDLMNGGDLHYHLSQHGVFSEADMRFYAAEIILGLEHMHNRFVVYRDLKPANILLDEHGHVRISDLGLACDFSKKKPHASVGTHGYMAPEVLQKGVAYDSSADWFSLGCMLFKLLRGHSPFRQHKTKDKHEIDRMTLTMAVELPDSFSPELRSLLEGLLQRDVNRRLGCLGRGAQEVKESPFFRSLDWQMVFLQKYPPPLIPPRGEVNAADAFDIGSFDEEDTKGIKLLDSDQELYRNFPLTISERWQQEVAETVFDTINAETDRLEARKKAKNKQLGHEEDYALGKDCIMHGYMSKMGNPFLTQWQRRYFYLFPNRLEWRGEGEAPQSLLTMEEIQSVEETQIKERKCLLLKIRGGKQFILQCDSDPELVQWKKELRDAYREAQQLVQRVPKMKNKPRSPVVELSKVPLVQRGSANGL
Outline: (§1)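 Radiometric assay of βARK1 phosphorylating the intracellular C-terminal domain of human β2-adrenergic receptor (6.7 μM) with 10 mM [γ-32P]ATP (18.5 kBq). Stopped on ice water, then gel electrophoresis and imaging-plate readout of radioactivity. Inhibition % taken against control and background.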

[2] = target: T1, Beta-adrenergic receptor kinase 1 (Homo sapiens); experiment: Inhibition of Beta-adrenergic receptor kinase 1 at 1 mM; outline: as §1
[3] = target: cAMP-dependent protein kinase (PKA) (Homo sapiens) (UniProt P22694+P17612+P22612); experiment: Inhibition of Protein kinase A (PKA) at 1 mM; assay type: functional
Outline: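 Colorimetric kit assay of PKA (final 87 units/μL) with dye-linked kemptide substrate (LRRASLG). Incubated 30 min at 30 °C. Phosphorylated substrate captured on affinity membrane, eluted, read at OD 570 nm. PKI5-24 was the positive control.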

[4] = target: T2, Beta-adrenergic receptor kinase 1 (Homo sapiens, UniProt P25098); experiment: Inhibition of Beta-adrenergic receptor kinase 1; outline: as §1
T2 sequence (P25098 whole entry): T1 sequence (whole entry)

| inhibition [1] | inhibition [2] [%] | Compound | further results |
| --- | --- | --- | --- |
| inactive |  | Clc1ccc(-c2csc(Nc3ccccc3)n2)cc1 |  |
| inactive |  | O=C(Nc1ccc(F)c([N+](=O)[O-])c1)Nc1cccc2c(O)cccc12 |  |
|  | 28.8 | COC(=O)c1sccc1Oc1ccc(C(F)(F)F)cc1NC=C(C#N)C#N |  |
| inactive |  | O=[N+]([O-])c1ccccc1/N=C/c1ccc2c(c1)OCO2 |  |
|  | 20.4 | O=C1C(O)=C(O)O[C@H]1C1COC2(CCCCC2)O1 (stereo not given in full) |  |
| inactive |  | COc1ccc(/C=N/c2ccc(O)cc2)cc1 |  |
|  | 52.7 | CCC(=O)n1nc2c(c1C(C)(C)C)C(=O)c1ccccc1-2 | inhibition [3]: -2.2%; IC50 [4]: 563 µM |
|  | 26.5 | Cc1ccc(Cl)cc1NCN1C(=O)CNC1=S |  |
| inactive |  | C/C(CCS(=O)(=O)c1ccccc1)=N\OC/C=C/Cl |  |
|  | 0 | CC(C)COC(=O)CSc1nc2c(c(=O)[nH]c(=O)n2C)n1C |  |
|  | 88.4 | COC(=O)c1ccc(/C=C/c2ccc([N+](=O)[O-])o2)o1 | inhibition [3]: 1.8%; IC50 [4]: 126 µM |
| inactive |  | CCCCCCCCCCCCCCCCN(C)c1ccc(S(C)(=O)=O)cc1N |  |
|  | 37.3 | CC(=O)CC(=O)Nc1cc(C(C)(C)C)sc1C(N)=O |  |
| inactive |  | Cc1csc(-c2nc(-c3ccc(Cl)cc3)no2)c1Cl |  |
|  | 67.3 | Oc1nnc(Cc2ccc(-c3ccccc3Cl)o2)c2ccccc12 |  |
| inactive |  | CC(C)Sc1nc2sccn2c1/C=N/OCc1c(Cl)cccc1Cl |  |
|  | 37.7 | O=C(NCc1ccco1)c1ccc([N+](=O)[O-])o1 |  |
|  | 20.1 | CCOC(=O)c1cnc2c(C(F)(F)F)cccc2c1O |  |
|  | 0 | O=C1C(O)=C(O)O[C@@H]1C1COC2(CCCCC2)O1 (stereo not given in full) |  |
|  | 24.2 | Nc1nc(O)c2ncn([C@H]3O[C@@H]4COP(=O)(O)O[C@H]4[C@H]3O)c2n1 |  |

| Compound | inhibition [1] | inhibition [2] [%] | further results |
| --- | --- | --- | --- |
| NC(=O)c1ncn([C@@H]2O[C@@H](CO)[C@H](O)[C@@H]2O)n1 |  | 0 |  |
